SMILES strings stand for the structures.

The record followed here is ChEMBL document CHEMBL4513216, “Probing the Open Global Health Chemical Diversity Library for Multistage-Active Starting Points for Next-Generation Antimalarials” (ACS Infect Dis, 2020).

The nature of this series: Toxicity liver stage against HepG2, at 10uM. Type of series: cell-based. The arrangement: test concentration 10 uM, cell line HepG2-A16-CD81EGFP. Particulars: human, HepG2-A16-CD81EGFP cells; read-out: INHIBITION
Summed up: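 Uninfected HepG2-A16-CD81EGFP cells, 3 × 10^3 per well, 1536-well, plated on prespotted compound at 10 μM final, parasite-free screening media added to match infected plates; puromycin 10 μM positive, DMSO 0.5% negative; run in parallel with 48 h PbLuc assay at 37 °C, 5% CO2; viability by CellTiter-Glo luminescence, normalized to controls.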
Consider `CC(=O)N(C)Cc1ccccc1NC(=O)c1cnn(C)c1C`, for which the cytotoxicity at 10 µM came to 2.31%. As for `CC(C)(C)CNC1(Cc2cc(C(C)(C)O)on2)COC1`, the cytotoxicity at 10 µM was -6.11%. Turning to `CC(C)N1C[C@@H]2OCC(=O)N(Cc3ccccc3)[C@@H]2C1`, the cytotoxicity at 10 µM was 10.5%. Under `CCCSc1ncccc1C(=O)NCc1ccc(N(C)C)cc1` stands 8.07%.

`CCc1ccc2c(C3CN(C(C)=O)C3)ncn2c1`: the cytotoxicity at 10 µM turned out to be 2.16%. Under `Cc1cc(C(=O)N2CCC3(CC2)C(=O)NCCN3CC(C)C)c(C)o1` stands 9.61%; under `CCn1ncc2c1C(COC)CN(Cc1ccc(C)o1)C2` (stereo not given), 5.41%; under `CN1Cc2c(C(=O)NCC3CCCO3)ncn2-c2ccccc2S1(=O)=O` (stereo not given), -141%. `O=C(c1cccnc1)N1CCN(CC2CC2)c2ncccc2C1`: the cytotoxicity at 10 µM turned out to be 2%. Under `O=C1CC(c2cccc(O)c2)c2c(c(C(=O)O)cn2-c2ccccc2)N1` (stereo not given) stands 1%; under `COc1ccc(OC)c(C(C)NS(=O)(=O)c2cn(C)nc2C)c1` (stereo not given), 8.35%; under `CCn1cc(Cn2cc(Cl)c(N)n2)c(C)n1`, -6.56%. Under `COCc1nc(N(C)C)ncc1C(=O)Nc1ccc(Cl)cc1` stands 0.474%; under `O=C(CC1CCCC1)N1CCC(c2nnc(-c3ccccn3)o2)CC1`, -3.32%; under `Cc1cc(C)cc(NCCC(=O)NC2CCN(C(=O)C3CC3)CC2)c1`, 2.4%. Under `CCc1nc2n(n1)CC(NCCc1cccs1)CC2` (stereo not given) stands -13%; under `CN(Cc1cnn(C)c1)C(=O)Cc1ccc2c(c1)OCCO2`, 2.45%. In the case of `CC1CCCN(Cc2ccc(CNC(=O)NCc3ccon3)cc2)C1` (stereo not given), the cytotoxicity at 10 µM was -10%. Under `O=C(CCNC(=O)c1sccc1-c1ccccc1)NC1CCS(=O)(=O)C1` (stereo not given) stands 1.9%; under `CCN(CC(=O)NC)S(=O)(=O)N1CCCCC1`, 1.29%; under `Cc1ccc(-n2ccnc2)c(C(=O)NCCOCC(F)(F)F)c1`, -136%.

Consider `CC(C)n1cc(S(=O)(=O)NCCc2nnc3ccccn23)cn1`, for which the cytotoxicity at 10 µM worked out at 7.07%. Under `Cn1cnnc1CNC(=O)C1CCCN(Cc2cccc(F)c2)C1` (stereo not given) stands 5.49%; under `Cc1ccc(CCNC(=O)NCCCC(N)=O)c(C)c1`, 5.71%; under `CC(c1nnc(-c2cccs2)o1)N1CCc2cncnc2C1` (stereo not given), 6.37%. Under `CC(C)(C)CCN1CCN(c2snc(Cl)c2C#N)CC1` stands 38.1%; under `CS(=O)(=O)c1cccc(S(=O)(=O)NC(=O)CC2CCCCC2)c1`, -3.17%. Under `Nc1cc2c(nn1)CCN(C(=O)c1cccnc1Oc1ccccc1)C2` stands -11.6%; under `COCCNC(=O)N1CCCCC1CNC(=O)Nc1ccccc1` (stereo not given), -0.244%; under `Cc1ccc(CCC(=O)N2CCOCC2)cc1Cl`, 12.3%. `CC(CNC(=O)N1CCSCC1)Cc1cccs1` (stereo not given): the cytotoxicity at 10 µM is -8.63%. Under `NC(=O)C1CCCN1Cc1cccc(NC(=O)c2ccsc2)c1` (stereo not given) stands 16.3%; under `COCCc1noc(CN(C)C2CCCN(c3ccc(C)nn3)C2)n1` (stereo not given), 19.3%; under `CCOCc1nc2c(c(N3CC=CC3)n1)CCN(Cc1ccco1)CC2`, -3.81%. Under `Cc1ncsc1CCN(C)C(=O)c1ccc(CN2CCCCC2)cc1` stands -4.38%. Under `CCN(CC)C(=O)Cn1cc(-c2nc(C(C)C)no2)nn1` stands 2.28%. For `O=C1CC[C@H]2CN(c3ncc(F)cn3)CC[C@H]2N1CCc1ccccn1`, the cytotoxicity at 10 µM came out at 4.83%.

Consider `COc1c(F)cc(CN2CCC3(CC2)C(C(=O)O)CC(=O)N3C)cc1Cl` (stereo not given), for which the cytotoxicity at 10 µM was determined as 5.13%.

As for `Cc1nnc(SCC(=O)NCC(c2ccccc2Cl)N(C)C)s1` (stereo not given), the cytotoxicity at 10 µM was 2.67%. As to `CN(C)S(=O)(=O)N1CCCCC1CCc1ccc(O)cc1` (stereo not given), the cytotoxicity at 10 µM worked out at 4.32%. Turning to `O=C1CC(c2ccc3ccccc3n2)c2c(n[nH]c2C2CCC2)N1` (stereo not given), the cytotoxicity at 10 µM was -6.43%. Under `O=C(CCc1cc2n(n1)CCNC2)NCCS(=O)(=O)N1CCCC1` stands 0.487%; under `COCCC1CCCCN1Cc1nc(Cc2cccc(F)c2)no1` (stereo not given), -142%.

Consider `COc1cccc([C@@H]2CCN(Cc3ccc4ccccc4n3)C[C@H]2O)c1`, for which the cytotoxicity at 10 µM was -16.5%.

As to `CCOCCCC(=O)N(C)C(c1cccc(F)c1)c1ccccn1` (stereo not given), the cytotoxicity at 10 µM was -10.2%. Under `Cn1cc(CCNC(=O)N2CCCC(c3nncn3C)C2)cn1` (stereo not given) stands -4.41%; under `Cc1cccc(NC(=O)C(C)Nc2cccc(CN3CCOC3=O)c2)c1` (stereo not given), 6.92%.

For the molecule `Cc1noc(C(C)C)c1C(=O)NCCC(=O)N1CCCCC1`, the cytotoxicity at 10 µM was found to be 0.632%.

`Cc1nnc(NC(=O)CN2CCc3nn(C(C)C)c(=O)cc3C2)s1`: the cytotoxicity at 10 µM was -18.9%. As to `CCOc1cccc(CNCc2ccc(NC(=O)NC(C)C)cc2)c1`, the cytotoxicity at 10 µM is -11.5%. Under `CC(=O)N(Cc1noc(C)n1)C1CCN(Cc2cccc(C#N)c2)C1` (stereo not given) stands -0.645%; under `Cc1cnn(CC2CCCCN2C(=O)c2ccc3c(c2)COC3)c1` (stereo not given), -24.7%; under `O=C(CN1CCOC(Cn2cccn2)C1)Nc1ccncc1` (stereo not given), 0.748%. For the molecule `COc1ccc(-c2noc(CN3CC(n4cccn4)C3)n2)c(OC)c1`, the cytotoxicity at 10 µM is -11.2%.

As for `C=C1c2ccccc2C(=O)N1CCC(=O)N1CCNC(=O)C1`, the cytotoxicity at 10 µM was -4.12%. Under `O=C(Nc1ccccc1F)C1=NOC2(CCNCC2)C1` stands 2.93%; under `Cn1cc(CN2CCO[C@@H]3CN(Cc4ccoc4)C[C@@H]3C2)cn1`, 2.14%; under `Cc1noc([C@@H]2C[C@H]3OCC[C@H]3N(C(C)C)C2)n1`, -125%. Under `COCc1nn(C(C)C)c2c1CCN(Cc1ccccn1)C2` stands 8.04%; under `CN1CCN(Cc2cnc3n2CCN(CCc2ccccc2)C3)CC1`, -6.98%. As for `Cc1cnc(N2C[C@H]3C[C@H](C(=O)N4CCN(C)CC4)N(C)[C@H]3C2)nc1`, the cytotoxicity at 10 µM is -135%. For `COCCN1CCO[C@H]2CCN(C(=O)c3cccs3)CC[C@@H]21`, the cytotoxicity at 10 µM was -0.234%.

In the case of `CO[C@H]1CCN(S(=O)(=O)N(C)C)[C@@H]2CN(Cc3cccnc3)C[C@H]12`, the cytotoxicity at 10 µM was 11.9%. Under `CCC(=O)N1C[C@@H]2CCN(c3cnccn3)C[C@@H]2C1` stands -13.2%. Take `Cc1nc(CO[C@H]2CN(Cc3ccccn3)[C@@H]3CCCO[C@H]23)cs1`: the cytotoxicity at 10 µM worked out at 1.33%. Under `COc1cc(OC)cc(-c2cc(CN)nc3ccnn23)c1` stands -0.945%; under `CN(Cc1ccco1)C1CCC12CCN(C(=O)N1CCCC1)CC2` (stereo not given), -1.54%. For `CC(C)n1nc(CNc2ncccn2)c2c1CN(C1CCOCC1)CC2`, the cytotoxicity at 10 µM was -129%. Under `CC(=O)N1C[C@H]2CC[C@@H](C1)N(S(=O)(=O)c1cc(F)ccc1C)C2` stands 2.91%.

With `CN(C)C1(CNC(=O)CC=Cc2ccc(F)cc2)CCOCC1`, the cytotoxicity at 10 µM stood at 8.99%.
